For data set [1], the system named is Radical scavenging activity. The experiment in a line: Antioxidant activity assessed as DPPH radical scavenging activity at 100 uM after 20 mins. Format: functional. An outline of the steps: (§1)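 DPPH 0.05 mM in absolute ethanol mixed with an equal volume of compound in DMSO (final 50 and 100 μM). Shaken vigorously, then left to stand 20 or 60 min. At least triplicate; absorbance SD under 10% of mean.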

A further data set concerns Glycine max. The experiment in a line: Inhibition of soybean lipoxygenase at 100 uM by UV absorbance based assay. An outline of the steps:
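Soybean LOX (1 × 10^-4 w/v in saline, diluted 1:9 with saline) incubated at room temperature with sodium linoleate and compound in DMSO (100 μM). Conversion to 13-hydroperoxylinoleic acid recorded at 234 nm against a standard inhibitor. At least triplicate.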

Data set [2] deals with Radical scavenging activity. The experiment in a line: Antioxidant activity assessed as DPPH radical scavenging activity at 100 uM after 60 mins. Type of data set: functional. An outline of the steps:
as §1
A general note: The DPPH test is a chemical assay of radical scavenging.

Data set [3] in a line: Inhibition of AAPH-induced linoleic acid lipid peroxidation. Type of data set: physicochemical. An outline of the steps: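 Linoleic acid sodium salt (10 μL of 16 mM) in 0.05 M phosphate buffer pH 7.4, prethermostated at 37 °C. Oxidation started under air at 37 °C with 50 μL of 40 mM AAPH, compounds in DMSO. Conjugated diene hydroperoxide formation followed as rising absorbance at 234 nm; result given as IC50. At least triplicate.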

Data set [4] deals with Rattus norvegicus. Briefly: Antiinflammatory activity in Fisher 344 rat assessed as inhibition of carrageenan-induced paw edema at 0.01 mmol/kg, ip administered simultaneously with carrageenan. Format: functional. Particulars: Fisher 344, ip. An outline of the steps: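 Edema induced by intradermal injection of 0.1 mL 2% carrageenin in water into right hind paw of Fisher 344 rats (150-200 g), both sexes, pregnant females excluded, fasted during experiment; 6-15 animals per group. Compound suspended in water with a few drops of Tween 80, given ip. Rats euthanized 3.5 h later. Injected minus uninjected paw weight compared with water-treated controls as % inhibition; mean of two experiments.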
In general terms: The carrageenan paw model is a standard test of acute inflammation.

Data set [5] deals with Rattus norvegicus. The experiment in a line: Toxicity in Fisher 344 rat carrageenan-induced inflammation model at 0.2 mmol/kg, ip administered simultaneously with carrageenan. Particulars: in vivo. Type of data set: organism-based.
The test system of data set [6] is Radical scavenging activity. Briefly: Antioxidant activity assessed as DPPH radical scavenging activity at 50 uM after 20 mins. Format: functional. An outline of the steps: as §1
Data set [7] has as its system Radical scavenging activity. The experiment in a line: Antioxidant activity assessed as DPPH radical scavenging activity at 50 uM after 60 mins. Format: functional. An outline of the steps: as §1

Activity calls are given as the source filed them. No cut-off for these calls is given here.

On to `CC1(c2ccccc2)CC(c2ccccc2)=Nc2c(O)cccc2N1` (stereo not drawn), for which the Activity is 30% in data set [1] and 29% in data set [2]. For the same compound, the inhibition (in general, the share of the control response that was lost under treatment) in the data set on Glycine max is 28%. For the same compound, half-maximal inhibition in data set [3] (IC50) required 50 µM.

Regarding `COc1cccc(C2=Nc3c(O)cccc3NC(C)(c3cccc(OC)c3)C2)c1` (stereo not drawn), the Activity in data set [1] and in data set [2] was 27% each time. Besides, the inhibition in the data set on Glycine max was 37%. Further, it took 60 µM to reach half-maximal inhibition in data set [3] (IC50).

`Cc1c(C)c2c(c(C)c1O)CCC(C)(C(=O)O)O2` (stereo not drawn) [TROLOX]: in data set [3], the concentration for half-maximal inhibition (IC50) (as a rule, the point on the concentration scale where inhibition reaches its midpoint) worked out at 63 µM.

With `CC1(c2cccc([N+](=O)[O-])c2)CC(c2cccc([N+](=O)[O-])c2)=Nc2c(O)cccc2N1` (stereo not drawn), the Activity in data set [1] and in data set [2] was 32% each time. Also, the inhibition entry in the data set with Glycine max is “inactive”. Besides, in data set [3], it took 46 µM to reach half-maximal inhibition (IC50).

As to `COc1ccccc1C1=Nc2c(O)cccc2NC(C)(c2ccccc2OC)C1` (stereo not drawn), the Activity in data set [1] and in data set [2] was 36% each time. Also, in the data set with Glycine max, the inhibition was 3%. Moreover, the IC50 in data set [3] was 46 µM.

Turning to `CC1(c2ccc(Cl)cc2)CC(c2ccc(Cl)cc2)=Nc2c(O)cccc2N1` (stereo not drawn), the Activity in data set [1] was 54%; in data set [2] it was 53%; in the data set with Rattus norvegicus [5], “Non-toxic”. Moreover, in the data set on Glycine max, the inhibition result is “inactive”. Further, the IC50 in data set [3] turned out to be 2.5 µM. Moreover, the inhibition in vivo (commonly the change of the read-out against control, counted positive when it falls) at 10 µmol/kg in the data set on Rattus norvegicus [4] was found to be 35%.

In the case of `CC1=Nc2c(N)cccc2OC(C)(C)C1`, the Activity is 86% in data set [1], 87% in data set [6], 86% in data set [2] and 88% in data set [7]. In addition, the inhibition with Glycine max came out at 98%. Moreover, in data set [3], the IC50 is 70 µM.

Consider `CC1(c2ccc(Cl)cc2)CC(c2ccc(Cl)cc2)=Nc2c(N)cccc2O1` (stereo not drawn), for which the Activity worked out at 86% in data set [1], 87% in data set [6], 86% in data set [2] and 86% in data set [7]. Moreover, in the data set on Glycine max, the inhibition entry is “inactive”. Further, half-maximal inhibition in data set [3] (IC50) required 47.5 µM.

Take `CC1(C)CC(c2ccccc2)=Nc2ccccc2N1`: the Activity in data set [1] amounted to 15%; in data set [2], 14%. The inhibition in the data set with Glycine max is 6%. Besides, in data set [3], the IC50 was found to be 45 µM.

Consider `CC1=Nc2c(O)cccc2NC(C)(C)C1`, for which the Activity turned out to be 66% in data set [1], 44% in data set [6], 65% in data set [2] and 67% in data set [7]. Besides, the inhibition entry with Glycine max is “inactive”. This compound also yielded an IC50 in data set [3] of 77 µM.

As for `CC(Cc1ccc(O)c(O)c1)C(C)Cc1ccc(O)c(O)c1` (stereo not drawn), the Activity was 93% in data set [1] and 96% in data set [2]. For the same compound, the inhibition in the data set on Glycine max worked out at 84%.

On to `Cc1ccc(NC(=O)Oc2cccc3c2N=C(c2ccccc2)CC(C)(c2ccccc2)N3)cc1` (stereo not drawn), for which the Activity was found to be 10% in data set [1] and 9% in data set [2]. The compound also came in with an inhibition in the data set on Glycine max of 3%. Moreover, in data set [3], the midpoint of inhibition, the IC50, lay at 50 µM.

As to `COc1ccc2c(c1)c(CC(=O)O)c(C)n2C(=O)c1ccc(Cl)cc1` [INDOMETHACIN], the inhibition in vivo at 10 µmol/kg in the data set on Rattus norvegicus [4] is 47%.

For the origin of these results see ChEMBL document CHEMBL1629530, “1,5-Benzoxazepines vs 1,5-benzodiazepines. one-pot microwave-assisted synthesis and evaluation for antioxidant activity and lipid peroxidation inhibition” (J Med Chem, 2010).
